Data as given in ChEMBL document CHEMBL3112398, “Qualification of LSP1-2111 as a Brain Penetrant Group III Metabotropic Glutamate Receptor Orthosteric Agonist” (ACS Med Chem Lett, 2014).

Columns and labels:
[1] = Fraction unbound in rat plasma; type: ADME, cell-free
[2] = Ratio of AUC (0 to 6 hrs) from brain to plasma in Sprague-Dawley rat at 10 mg/kg, sc by quantitative microdialysis method; type: ADME, organism-based; design: dose 10 mg/kg, route subcutaneous; settings: in vivo
[3] = Ratio of AUC (0 to 6 hrs) from CSF to plasma in Sprague-Dawley rat at 10 mg/kg, sc by quantitative microdialysis method; type: ADME, organism-based; design: dose 10 mg/kg, route subcutaneous
Method in brief: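 Rats given 10 mg/kg SC, formulated in saline at pH 7.4 (N = 4). Plasma, CSF and brain were sampled over a 6 h time course starting at 0.5 h. Brain was homogenized without perfusion, so capillary blood was retained. Ratios were calculated from AUC0-6 of CSF or brain homogenate versus plasma.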

[4] = Plasma concentration in Sprague-Dawley rat at 10 mg/kg, sc after 60 mins by quantitative microdialysis method; type: ADME, organism-based; design: dose 10 mg/kg, route subcutaneous
Method in brief: (§1)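 Rat in vivo microdialysis with a MetaQuant probe at a low flow rate of 0.1 μL/min after SC doses of 10 or 30 mg/kg. Brain ECF dialysate and plasma concentrations followed over time. ECF values corrected for 96% in vivo probe recovery.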

[5] = system: Liver microsome; assay: Intrinsic clearance in rat liver microsomes; type: ADME
[6] = molecular target: Metabotropic glutamate receptor 4 (Homo sapiens, UniProt Q14833); assay: Displacement of [3H]-L-AP4 from human mGlu4 receptor
[7] = Fraction unbound in human plasma; type: ADME, cell-free
[8] = AUC (infinity) in Sprague-Dawley rat at 1 mg/kg, iv; type: ADME, organism-based; design: time infinity, dose 1 mg/kg, route intravenous; settings: plasma
Method in brief: (§2)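 Plasma concentrations were followed over time. Pharmacokinetic parameters were derived by noncompartmental analysis and reported as means of N = 2 animals.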

[9] = Fraction unbound in mouse plasma; type: ADME, cell-free
[10] = Volume of distribution at steady state in Sprague-Dawley rat at 1 mg/kg, iv; type: ADME, organism-based; design: dose 1 mg/kg, route intravenous; settings: in vivo, read-out: Vdss
Method in brief: (§3)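 SD rats given IV (1 mg/kg) or oral (10 mg/kg) doses as a solution in saline buffered to pH 7.4, dose volume 5 mL/kg, N = 2. Plasma concentration–time profiles analysed by noncompartmental analysis; reported values are means.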

[11] = Fraction unbound in mouse brain homogenates; type: ADME, tissue-based; settings: brain homogenate
[12] = Half life in Sprague-Dawley rat plasma at 10 mg/kg, sc by quantitative microdialysis method; type: ADME, organism-based; design: dose 10 mg/kg, route subcutaneous
Method in brief: (§4)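 Rats dosed SC at 10 mg/kg with drug in saline at pH 7.4; plasma, CSF and brain homogenate sampled over a 6 h time course (0.5–6 h), N = 4. Brain not perfused before homogenization. AUC0-6 computed from the concentration–time profiles.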

[13] = Plasma concentration in Sprague-Dawley rat at 30 mg/kg, sc after 60 mins by quantitative microdialysis method; type: ADME, organism-based; design: dose 30 mg/kg, route subcutaneous; method in brief: as §1
[14] = species on record: Homo sapiens; assay: Selectivity for mGlu4 receptor (unknown origin) over mGlu8 receptor (unknown origin)
[15] = species on record: Homo sapiens; assay: Selectivity for mGlu4 receptor (unknown origin) over mGlu7 receptor (unknown origin)
[16] = Passive apparent permeability of the compound by PAMPA; type: ADME
[17] = Kinetic aqueous solubility of the compound; type: physicochemical; settings: buffer; read-out: Kinetic_solubility
Method in brief: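 Kinetic aqueous solubility determined in an assay developed and optimized for lipophilic compounds; detection limit 800 μM.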

[18] = system: Plasma; assay: Plasma concentration in Sprague-Dawley rat at 10 mg/kg, sc after 0.5 to 6 hrs by quantitative microdialysis method; type: ADME, organism-based; design: dose 10 mg/kg, route subcutaneous; settings: in vivo; method in brief: as §4
[19] = species on record: Homo sapiens; assay: Selectivity for mGlu4 receptor (unknown origin) over mGlu6 receptor (unknown origin)
[20] = system: Brain; assay: Drug uptake in Sprague-Dawley rat brain at 10 mg/kg, sc after 30 mins by quantitative microdialysis method; type: ADME, organism-based; design: dose 10 mg/kg, route subcutaneous; settings: in vivo, 0.5 h; method in brief: as §4
[21] = system: Brain; assay: AUC (0 to 6 hrs) in Sprague-Dawley rat brain at 10 mg/kg, sc by quantitative microdialysis method; type: ADME, organism-based; design: time < 6 hr, dose 10 mg/kg, route subcutaneous; settings: in vivo; method in brief: as §4
[22] = AUC (0 to 6 hrs) in Sprague-Dawley rat CSF at 10 mg/kg, sc by quantitative microdialysis method; type: ADME, organism-based; design: time < 6 hr, dose 10 mg/kg, route subcutaneous; method in brief: as §4
[23] = system: Brain; assay: Drug uptake in Sprague-Dawley rat brain at 10 mg/kg, sc after 6 hrs by quantitative microdialysis method; type: ADME, organism-based; design: dose 10 mg/kg, route subcutaneous; settings: in vivo; method in brief: as §4
[24] = Cmax in Sprague-Dawley rat at 10 mg/kg, po; type: ADME, organism-based; design: dose 10 mg/kg, route oral; settings: in vivo; method in brief: as §3
[25] = Plasma clearance in Sprague-Dawley rat at 1 mg/kg, iv; type: ADME, organism-based; design: dose 1 mg/kg, route intravenous; method in brief: as §3
[26] = system: Brain; assay: Drug uptake in Sprague-Dawley rat brain at 10 mg/kg, sc after 4 hrs by quantitative microdialysis method; type: ADME, organism-based; design: dose 10 mg/kg, route subcutaneous; settings: in vivo; method in brief: as §4
[27] = Tmax in Sprague-Dawley rat at 10 mg/kg, po; type: ADME, organism-based; design: dose 10 mg/kg, route oral; settings: in vivo; method in brief: as §3
[28] = Fraction unbound in rat brain homogenates; type: ADME, tissue-based; settings: brain homogenate
[29] = AUC (0 to 6 hrs) in Sprague-Dawley rat plasma at 10 mg/kg, sc by quantitative microdialysis method; type: ADME, organism-based; design: time < 6 hr, dose 10 mg/kg, route subcutaneous; method in brief: as §4
[30] = AUC (infinity) in Sprague-Dawley rat at 10 mg/kg, po; type: ADME, organism-based; design: time infinity, dose 10 mg/kg, route oral; settings: plasma; method in brief: as §2
[31] = Lipophilicity, log D of the compound at pH 7.4; type: physicochemical; settings: buffer
[32] = Drug uptake in rat Sprague-Dawley ECF at 10 mg/kg, sc after 60 mins by quantitative microdialysis method; type: ADME, organism-based; design: dose 10 mg/kg, route subcutaneous; settings: read-out: Drug uptake; method in brief: as §1
[33] = Oral bioavailability in Sprague-Dawley rat at 10 mg/kg; type: ADME, organism-based; settings: in vivo; method in brief: as §3
[34] = molecular target: hERG (KCNH2) (Homo sapiens, UniProt Q12809); assay: Inhibition of human ERG channel at 30 uM by ionworks assay
[35] = system: MDR1; assay: Apparent permeability from basolateral to apical side in MDCK cells expressing MDR1; type: ADME, cell-based, Canis lupus familiaris; settings: dog
Method in brief: (§5)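 Bidirectional transport across MDCK/MDR1 monolayers, apparent permeability measured A→B and B→A. The B→A/A→B ratio is used as an indicator of P-gp substrate behaviour.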

[36] = Half life in Sprague-Dawley rat at 1 mg/kg, iv; type: ADME, organism-based; design: dose 1 mg/kg, route intravenous; settings: in vivo; method in brief: as §3
[37] = system: HepG2; assay: Cytotoxicity against human HepG2 cells by luminescence assay; type: cell-based
[38] = system: MDR1; assay: Apparent permeability from apical to basolateral side in MDCK cells expressing MDR1; type: ADME, cell-based, Canis lupus familiaris; settings: dog; method in brief: as §5
[39] = Drug uptake in Sprague-Dawley rat CSF at 10 mg/kg, sc after 6 hrs by quantitative microdialysis method; type: ADME, organism-based, Cerebrospinal fluid; design: dose 10 mg/kg, route subcutaneous; settings: read-out: Drug uptake; method in brief: as §4
[40] = Drug uptake in Sprague-Dawley rat ECF at 30 mg/kg, sc after 60 mins by quantitative microdialysis method; type: ADME, organism-based; design: dose 30 mg/kg, route subcutaneous; settings: read-out: Drug uptake; method in brief: as §1
[41] = Thermodynamic solubility of the compound at pH 7.4; type: physicochemical; settings: buffer, read-out: Therm_solubility
[42] = system: Liver microsome; assay: Intrinsic clearance in human liver microsomes; type: ADME
[43] = system: Plasma; assay: Maximum unbound concentration in Sprague-Dawley rat plasma at 10 mg/kg, sc after 0.5 hrs by quantitative microdialysis method; settings: in vivo

Metabotropic glutamate receptor 4, sequence (Q14833 whole entry): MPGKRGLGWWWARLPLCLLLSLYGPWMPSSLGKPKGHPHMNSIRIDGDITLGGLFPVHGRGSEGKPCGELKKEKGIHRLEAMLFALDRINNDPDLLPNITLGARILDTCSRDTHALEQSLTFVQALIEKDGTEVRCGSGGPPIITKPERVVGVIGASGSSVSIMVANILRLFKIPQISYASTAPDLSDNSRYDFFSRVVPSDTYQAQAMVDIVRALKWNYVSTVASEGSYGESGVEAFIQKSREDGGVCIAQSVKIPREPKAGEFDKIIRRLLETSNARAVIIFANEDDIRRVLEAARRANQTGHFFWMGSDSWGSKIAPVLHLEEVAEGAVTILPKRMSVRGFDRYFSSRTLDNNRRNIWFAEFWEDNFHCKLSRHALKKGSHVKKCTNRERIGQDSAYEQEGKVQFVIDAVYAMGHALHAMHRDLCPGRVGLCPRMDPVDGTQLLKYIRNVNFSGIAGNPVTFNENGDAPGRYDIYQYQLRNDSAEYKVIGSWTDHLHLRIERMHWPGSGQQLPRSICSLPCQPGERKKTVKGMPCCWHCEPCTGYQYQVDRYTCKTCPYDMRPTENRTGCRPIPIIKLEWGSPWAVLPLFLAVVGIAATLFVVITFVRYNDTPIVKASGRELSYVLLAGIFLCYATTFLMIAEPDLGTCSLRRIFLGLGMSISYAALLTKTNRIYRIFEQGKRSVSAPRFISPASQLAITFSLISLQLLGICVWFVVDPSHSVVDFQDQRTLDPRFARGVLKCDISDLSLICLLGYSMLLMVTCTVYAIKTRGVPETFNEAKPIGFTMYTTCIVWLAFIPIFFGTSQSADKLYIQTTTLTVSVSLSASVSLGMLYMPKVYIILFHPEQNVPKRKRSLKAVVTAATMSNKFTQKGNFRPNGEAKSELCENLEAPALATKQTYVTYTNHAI
hERG (KCNH2), sequence (Q12809 whole entry): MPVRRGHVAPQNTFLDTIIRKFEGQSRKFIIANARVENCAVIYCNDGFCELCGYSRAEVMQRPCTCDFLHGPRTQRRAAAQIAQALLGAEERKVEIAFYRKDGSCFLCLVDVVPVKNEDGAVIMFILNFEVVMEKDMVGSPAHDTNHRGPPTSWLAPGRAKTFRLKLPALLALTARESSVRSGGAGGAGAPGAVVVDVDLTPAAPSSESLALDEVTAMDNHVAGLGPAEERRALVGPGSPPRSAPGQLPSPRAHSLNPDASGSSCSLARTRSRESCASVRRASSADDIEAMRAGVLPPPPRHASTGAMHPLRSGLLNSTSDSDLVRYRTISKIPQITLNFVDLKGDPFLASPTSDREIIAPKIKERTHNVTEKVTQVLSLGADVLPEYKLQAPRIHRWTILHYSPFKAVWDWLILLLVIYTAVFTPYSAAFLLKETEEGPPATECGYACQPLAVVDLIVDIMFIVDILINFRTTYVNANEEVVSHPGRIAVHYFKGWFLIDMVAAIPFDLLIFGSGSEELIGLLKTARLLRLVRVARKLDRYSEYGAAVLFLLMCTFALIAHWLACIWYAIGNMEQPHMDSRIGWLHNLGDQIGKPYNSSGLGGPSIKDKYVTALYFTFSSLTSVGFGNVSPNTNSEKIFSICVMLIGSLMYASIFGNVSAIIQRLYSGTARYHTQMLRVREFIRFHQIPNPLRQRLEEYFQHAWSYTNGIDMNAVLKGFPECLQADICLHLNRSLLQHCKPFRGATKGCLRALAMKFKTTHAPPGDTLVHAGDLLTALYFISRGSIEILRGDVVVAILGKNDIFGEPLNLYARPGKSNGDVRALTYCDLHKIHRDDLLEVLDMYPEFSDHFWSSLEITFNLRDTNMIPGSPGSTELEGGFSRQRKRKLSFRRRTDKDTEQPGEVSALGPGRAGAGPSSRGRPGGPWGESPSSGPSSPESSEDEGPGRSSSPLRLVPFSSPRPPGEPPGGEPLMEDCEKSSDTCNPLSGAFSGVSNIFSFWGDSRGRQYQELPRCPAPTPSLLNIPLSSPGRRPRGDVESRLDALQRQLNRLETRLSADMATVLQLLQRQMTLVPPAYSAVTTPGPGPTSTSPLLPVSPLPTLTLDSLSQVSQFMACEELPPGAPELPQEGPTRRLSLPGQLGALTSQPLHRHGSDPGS

## COc1cc(C(O)P(=O)(O)CC[C@H](N)C(=O)O)cc([N+](=O)[O-])c1O (mixture of isomers)
[1]
  fraction unbound: > 0.99
[2]
  Ratio AUC: 2.4%
[3]
  Ratio AUC: 12%
[4]
  concentration at 1 h: 31 µM
[5]
  CLH: 3.1 mL/min
[6]
  IC50: 8.6 µM
[7]
  fraction unbound: 0.73
[8]
  AUC(0-inf): 2800 ng·h/mL
[9]
  fraction unbound: > 0.99
[10]
  Vd: 0.1 L/kg
[11]
  fraction unbound: > 0.99
[12]
  half-life: 20 min
[13]
  concentration at 1 h: 114 µM
[14]
  Selectivity ratio: 30
[15]
  Selectivity ratio: 25
[16]
  Papp: < 0.1 ×10⁻⁶ cm/s
[17]
  solubility kinetic: > 800 µM
[18]
  Cp: 150 ng/mL
[19]
  Selectivity ratio: 1
[20]
  Drug uptake: 1 µM
[21]
  AUC: 0.7 µg·h/g
[22]
  AUC(0-t) at 6 h: 3500 ng·h/mL
[23]
  Drug uptake: 0.4 µM
[24]
  Cmax: 92 ng/mL
[25]
  clearance: 6.2 mL/min/kg
[26]
  Drug uptake: 0.08 µM
[27]
  Tmax: 84 min
[28]
  fraction unbound: > 0.99
[29]
  AUC(0-t) at 6 h: 30000 ng·h/mL
[30]
  AUC(0-inf): 200 ng·h/mL
[31]
  logD: -0.7
[32]
  concentration at 1 h: 1.8 µM
[33]
  bioavailability: 0.8%
[34]
  inhibition at 30 µM: 14%
[35]
  Papp B→A: 0.5 ×10⁻⁶ cm/s
[36]
  half-life: 18 min
[37]
  Activity: Non-toxic
[38]
  Papp A→B: 0.2 ×10⁻⁶ cm/s
[39]
  concentration at 6 h: 0.7 µM
[40]
  concentration at 1 h: 9.8 µM
[41]
  solubility thermodynamic: > 1800 µg/mL
[42]
  CLH: 0.1 L/min
[43]
  Cp(f): 55.2 µM

## N[C@@H](CCP(=O)(O)C(O)c1ccc(OCC(=O)O)cc1)C(=O)O (stereo partly specified)
[14]
  Selectivity ratio: 300
[15]
  Selectivity ratio: 100
[19]
  Selectivity ratio: 40
